Experimental data from ChEMBL document CHEMBL1139169, “Design, synthesis, and antiviral properties of 4'-substituted ribonucleosides as inhibitors of hepatitis C virus replication: the discovery of R1479” (Bioorg Med Chem Lett, 2007).

How the values were obtained:
[1] = system: Hepatitis C virus; assay: Antiviral activity against HCV 1b replicon in human 2209-23 cells assessed as inhibition of viral replication at 20 uM; format: functional, Hepacivirus hominis; details: genotype 1b
How it was run: (§1)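 Huh-7 replicon cell line 2209-23. Compounds were tested at a single fixed concentration and scored as percent inhibition of replicon replication, or titrated to give the IC50, the concentration producing a 50% reduction in replicon replication.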

[2] = Cytotoxicity against human 2209-23 cells at 20 uM; format: cell-based; details: 2209-23, 20 µM
[3] = system: Hepatitis C virus; assay: Antiviral activity against HCV 1b replicon in human 2209-23 cells assessed as inhibition of viral replication at 100 uM; format: functional, Hepacivirus hominis; details: genotype 1b
[4] = Cytotoxicity against human 2209-23 cells at 100 uM; format: cell-based; details: 2209-23, 100 µM
[5] = system: Hepatitis C virus; assay: Inhibition of HCV 1b BK NS5B570 RNA polymerase; parameters: species or system Hepatitis C virus subtype 1b
How it was run: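 NS5B570-BK polymerase activity was read as incorporation of radiolabeled nucleoside monophosphate into acid-insoluble RNA products, with HCV cIRES RNA as template.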

[6] = system: Hepatitis C virus; assay: Antiviral activity against HCV 1b replicon in human 2209-23 cells; format: functional, organism-based, Hepacivirus hominis; details: genotype 1b; how it was run: as §1
[7] = Cytotoxicity against human 2209-23 cells; format: cell-based
[8] = Cytostatic activity against human 2209-23 cells; format: ADME, cell-based; details: read-out: CT50 (the source's name)
How it was run: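 Replicon cells were tested for proliferation by measuring incorporation of tritiated thymidine into cellular DNA with a scintillation proximity assay (SPA). CT50 was taken as the cytostatic concentration.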

| Compound | inhibition at 20 µM [1] | Activity [2] | further results |
| --- | --- | --- | --- |
| N#C[C@]1(CO)O[C@@H](n2ccc(N)nc2=O)[C@H](O)[C@@H]1O | 99% | 100% |  |
| CC#C[C@]1(CO)O[C@@H](n2ccc(N)nc2=O)[C@H](O)[C@@H]1O | 11% | 0% |  |
| N#C[C@]1(CO)O[C@@H](n2ccc(=O)[nH]c2=O)[C@H](O)[C@@H]1O | 0% | 0% |  |
| CC#C[C@]1(CO)O[C@@H](n2ccc(=O)[nH]c2=O)[C@H](O)[C@@H]1O |  |  | inhibition at 100 µM [3]: 76%; Activity [4]: 19% |
| [N-]=[N+]=N[C@]1(CO)O[C@@H](n2ccc(=O)[nH]c2=O)[C@H](O)[C@@H]1O | 13% | 17% | IC50 [5]: 0.3 µM |
| C=C[C@]1(CO)O[C@@H](n2ccc(=O)[nH]c2=O)[C@H](O)[C@@H]1O |  | 0% | inhibition at 100 µM [3]: 50% |
| C#C[C@]1(CO)O[C@@H](n2ccc(=O)[nH]c2=O)[C@H](O)[C@@H]1O | 0% | 0% |  |
| O=c1ccn([C@@H]2OC(CO)(CO)[C@@H](O)[C@H]2O)c(=O)[nH]1 | 1% | 0% |  |
| C=CC[C@]1(CO)O[C@@H](n2ccc(N)nc2=O)[C@H](O)[C@@H]1O | 0% | 0% |  |
| C[C@@]1(O)[C@H](O)[C@@H](CO)O[C@H]1n1ccc(N)nc1=O |  |  | IC50 [6]: 1.23 µM; CC50 [7]: > 33 µM; GI50 [8]: > 100 µM |
| C=C[C@]1(CO)O[C@@H](n2ccc(N)nc2=O)[C@H](O)[C@@H]1O |  | 0% | inhibition at 100 µM [3]: 53% |
| CC[C@]1(CO)O[C@@H](n2ccc(N)nc2=O)[C@H](O)[C@@H]1O |  |  | inhibition at 100 µM [3]: 20%; Activity [4]: 20% |
| Nc1ccn([C@@H]2O[C@H](CO)[C@@H](O)[C@H]2F)c(=O)n1 |  |  | IC50 [6]: 0.58 µM; CC50 [7]: > 100 µM; GI50 [8]: 0.8 µM |
| C=CC[C@]1(CO)O[C@@H](n2ccc(=O)[nH]c2=O)[C@H](O)[C@@H]1O |  |  | IC50 [6]: 22 µM; CC50 [7]: 39 µM |
| Nc1ccn([C@@H]2OC(CO)(CO)[C@@H](O)[C@H]2O)c(=O)n1 | 13% | 2% |  |
| C#C[C@]1(CO)O[C@@H](n2ccc(N)nc2=O)[C@H](O)[C@@H]1O | 3% | 0% | IC50 [5]: 2.7 µM |
| [N-]=[N+]=N[C@]1(CO)O[C@@H](n2ccc(N)nc2=O)[C@H](O)[C@@H]1O [4'-AZIDOCYTIDINE] | 97% | 13% | IC50 [6]: 1.28 µM; CC50 [7]: > 2000 µM; GI50 [8]: > 100 µM; IC50 [5]: 0.29 µM |
| CCO[C@]1(CO)O[C@@H](n2ccc(N)nc2=O)[C@H](O)[C@@H]1O | 11% | 0% |  |
